Active and inactive are the calls of the source. The calls are words filed in the database; no cut-off is given here.

Data set [1] can be described thus: Drug level in methionine and choline deficient fed Sprague-Dawley rat bile treated with ezetimibe at 10 mg/kg, iv after 30 to 90 mins by LC-MS/MS method. On the set-up: dose 10 mg/kg, route intravenous. Format: ADME, organism-based. The following applies: in vivo. A digest of the protocol:
(§1)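 Male SD rats (200-250 g) on MCD diet 8 weeks, urethane-anesthetized (1.2 g/kg i.p.), femoral vein/artery and bile duct cannulated, core temperature maintained. EZE 10 mg/kg i.v. via femoral vein in 10% ethanol/40% propylene glycol/30% PEG 400/20% water (n=3-5). Bile collected at 15-min intervals over 120 min; total EZE after β-glucuronidase (50°C, 60 min) and EZE by LC-MS/MS; glucuronide = total minus parent.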

A short description of data set [2]: Drug level in methionine and choline deficient fed Sprague-Dawley rat urine treated with ezetimibe at 10 mg/kg, iv after 120 mins by LC-MS/MS method. It is filed as ADME, organism-based. Details: dose 10 mg/kg, route intravenous. Conditions: in vivo, 2 h. A digest of the protocol:
(§2)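 After 8 weeks MCD diet, male SD rats under urethane received EZE 10 mg/kg i.v. through femoral vein cannula (ethanol/propylene glycol/PEG 400/water vehicle; n=3-5). Terminal urine taken by bladder puncture at 120 min; EZE and β-glucuronidase-hydrolysed total EZE measured by LC-MS/MS; glucuronide by difference.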

Data set [3] in a line: Drug metabolism in methionine and choline deficient fed Sprague-Dawley rat urine assessed as ezetimibe glucuronide formation at 10 mg/kg, iv after 120 mins by LC-MS/MS method. It is filed as ADME, organism-based. Details: dose 10 mg/kg, route intravenous. The following applies: in vivo, 2 h. The essentials:
as §2

Data set [4] deals with Plasma. Briefly: Drug level in methionine and choline deficient fed Sprague-Dawley rat plasma at 10 mg/kg, iv after 120 mins by LC-MS/MS method. Format: ADME, organism-based. Details: dose 10 mg/kg, route intravenous. The following applies: in vivo, 2 h. A digest of the protocol: (§3)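 MCD-diet (8 weeks) male SD rats under urethane, femoral artery/vein and bile duct cannulated; EZE 10 mg/kg i.v. bolus via femoral vein in ethanol/propylene glycol/PEG 400/water vehicle (n=3-5). Arterial plasma sampled from 2 to 120 min; 25 µL plasma analysed by LC-MS/MS with and without β-glucuronidase pre-hydrolysis; glucuronide calculated by difference. Mean ± SEM.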

Data set [5] in a line: Drug level in methionine and choline deficient fed Sprague-Dawley rat bile at 10 mg/kg, iv after 30 to 90 mins by LC-MS/MS method. Details: dose 10 mg/kg, route intravenous. The following applies: in vivo. Format: ADME, organism-based. A digest of the protocol:
as §1

Data set [6] relates to Plasma. Briefly: Drug metabolism in methionine and choline deficient fed Sprague-Dawley rat plasma assessed as ezetimibe glucuronide formation at 10 mg/kg, iv after 40 mins by LC-MS/MS method. Details: dose 10 mg/kg, route intravenous. Conditions: in vivo. Format: ADME, organism-based. A digest of the protocol: as §3
The subject of data set [7] is Plasma. Briefly: Drug level in methionine and choline deficient fed Sprague-Dawley rat plasma at 10 mg/kg, po after 120 mins by LC-MS/MS method. It is filed as ADME, organism-based. The following applies: in vivo, 2 h. On the set-up: dose 10 mg/kg, route oral. A digest of the protocol: (§4)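 Cannulated, urethane-anesthetized male SD rats after 8 weeks MCD diet given EZE 10 mg/kg orally in 0.25% carboxymethylcellulose (n=3-5). Plasma collected from 2 to 120 min post-dose; total EZE (after β-glucuronidase, 50°C 60 min) and parent EZE quantified by LC-MS/MS; glucuronide = total minus parent. Mean ± SEM.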

Data set [8] concerns Plasma. Description: Drug metabolism in methionine and choline deficient fed Sprague-Dawley rat plasma assessed as ezetimibe glucuronide formation at 10 mg/kg, po after 40 mins by LC-MS/MS method. It is filed as ADME, organism-based. Details: dose 10 mg/kg, route oral. Conditions: in vivo. The essentials:
as §4

A short description of data set [9]: Drug metabolism in methionine and choline deficient fed Sprague-Dawley rat bile assessed as ezetimibe glucuronide formation at 10 mg/kg, iv after 30 to 90 mins by LC-MS/MS method. The following applies: in vivo. Format: ADME, organism-based. On the set-up: dose 10 mg/kg, route intravenous. A digest of the protocol: as §1
The test system of data set [10] is Rattus norvegicus. Briefly: Effect on total bile acid levels in Sprague-Dawley rat nonalcoholic steatohepatitis model at 10 mg/kg, iv after 120 mins by spectrophotometry. It is filed as functional, organism-based. On the set-up: dose 10 mg/kg.
For data set [11], the system named is Plasma. Description: Drug metabolism in methionine and choline deficient fed Sprague-Dawley rat plasma assessed as ezetimibe glucuronide formation at 10 mg/kg, iv after 120 mins by LC-MS/MS method. Details: dose 10 mg/kg, route intravenous. Format: ADME, organism-based. Conditions: in vivo, 2 h. A digest of the protocol:
as §3

A short description of data set [12]: Drug metabolism in methionine and choline deficient fed Sprague-Dawley rat urine assessed as ezetimibe glucuronide formation at 10 mg/kg, po after 120 mins by LC-MS/MS method. On the set-up: dose 10 mg/kg, route oral. The following applies: in vivo, 2 h. Format: ADME, organism-based. The essentials:
(§5)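 MCD-fed (8 weeks) male SD rats, urethane-anesthetized and cannulated, dosed EZE 10 mg/kg by gavage in 0.25% carboxymethylcellulose (n=3-5). Urine collected by bladder puncture 120 min post-dose; parent and total EZE (after β-glucuronidase, 50°C, 60 min) by LC-MS/MS, glucuronide calculated as their difference.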

Data set [13] has as its system Plasma. Briefly: Drug level in methionine and choline deficient fed Sprague-Dawley rat plasma at 10 mg/kg, iv after 40 mins by LC-MS/MS method. Format: ADME, organism-based. Details: dose 10 mg/kg, route intravenous. The following applies: in vivo. A digest of the protocol:
as §3

Data set [14] deals with Rattus norvegicus. Description: Effect on total bile acid levels in Sprague-Dawley rat nonalcoholic steatohepatitis model at 10 mg/kg, po after 120 mins by spectrophotometry. On the set-up: dose 10 mg/kg. Format: functional, organism-based.
Data set [15] in a line: Drug level in methionine and choline deficient fed Sprague-Dawley rat bile at 10 mg/kg, po after 120 mins by LC-MS/MS method. On the set-up: dose 10 mg/kg, route oral. It is filed as ADME, organism-based. Conditions: in vivo, 2 h. A digest of the protocol:
(§6)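 Male SD rats (200-250 g) fed MCD diet 8 weeks, urethane-anesthetized with femoral and bile duct cannulae. EZE 10 mg/kg by oral gavage in 0.25% carboxymethylcellulose (n=3-5). Bile taken at 15-min intervals to 120 min; samples ±β-glucuronidase hydrolysis (50°C, 60 min), hydroxychalcone internal standard, LC-MS/MS on C18 gradient; glucuronide derived as total minus unconjugated EZE.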

The nature of data set [16]: Drug level in methionine and choline deficient fed Sprague-Dawley rat urine at 10 mg/kg, po after 120 mins by LC-MS/MS method. Format: ADME, organism-based. On the set-up: dose 10 mg/kg, route oral. The following applies: in vivo, 2 h. The essentials:
as §5

Data set [17] in a line: Drug level in methionine and choline deficient fed Sprague-Dawley rat urine at 10 mg/kg, iv after 120 mins by LC-MS/MS method. It is filed as ADME, organism-based. On the set-up: dose 10 mg/kg, route intravenous. The following applies: in vivo, 2 h. The essentials:
as §2

Data set [18] concerns Plasma. Description: Drug level in methionine and choline deficient fed Sprague-Dawley rat plasma at 10 mg/kg, po after 40 mins by LC-MS/MS method. On the set-up: dose 10 mg/kg, route oral. Format: ADME, organism-based. Conditions: in vivo. The essentials:
as §4

Data set [19] has as its system Plasma. Briefly: Drug metabolism in methionine and choline deficient fed Sprague-Dawley rat plasma assessed as ezetimibe glucuronide formation at 10 mg/kg, po after 120 mins by LC-MS/MS method. It is filed as ADME, organism-based. On the set-up: dose 10 mg/kg, route oral. The following applies: in vivo, 2 h. A digest of the protocol:
as §4

A short description of data set [20]: Drug metabolism in methionine and choline deficient fed Sprague-Dawley rat bile assessed as ezetimibe glucuronide formation at 10 mg/kg, po after 120 mins by LC-MS/MS method. It is filed as ADME, organism-based. Details: dose 10 mg/kg, route oral. Conditions: in vivo, 2 h. A digest of the protocol: as §6

Turning to `O=C(O)[C@H]1O[C@@H](Oc2ccc([C@@H]3[C@@H](CC[C@H](O)c4ccc(F)cc4)C(=O)N3c3ccc(F)cc3)cc2)[C@H](O)[C@@H](O)[C@@H]1O`, the results for the Drug metabolism entry in data set [1] and in data set [2] were “metabolite_not_detected” and “metabolite_detected”, respectively.

For `O=C1[C@H](CC[C@H](O)c2ccc(F)cc2)[C@@H](c2ccc(O)cc2)N1c1ccc(F)cc1` [EZETIMIBE], the Drug metabolism result in data set [3] is reported as “metabolite_detected”; with Plasma [6] it was “metabolite_detected”; in the data set with Plasma [8] it was “metabolite_detected”; in data set [9] it was “metabolite_not_detected”; in the data set on Plasma [11] it was “metabolite_detected”; in [12], “metabolite_detected”. Besides, the Drug metabolism entry (in the data set with Plasma [19]; in data set [20]) was “metabolite_detected” each time. Moreover, the Drug uptake entry in the data set with Plasma [4] is given as “Active”; in [5], “Not Active”; in the data set with Plasma [7], “Active”; in the data set on Plasma [13], “Active”; in [15], “Active”; in data set [16], “Active”. Moreover, the Drug uptake entry (in [17]; in the data set with Plasma [18]) was “Active” in each case. For the same molecule, the outcome in the data set on Rattus norvegicus [10] and in the data set with Rattus norvegicus [14] was inactive.

(Values after ChEMBL document CHEMBL3526134, “Molecular mechanism of altered ezetimibe disposition in nonalcoholic steatohepatitis” (Drug Metab Dispos, 2012).)
